The source of these data is ChEMBL document CHEMBL2157878, “In vitro cellular uptake and dimerization of signal transducer and activator of transcription-3 (STAT3) identify the photosensitizing and imaging-potential of isomeric photosensitizers derived from chlorophyll-a and bacteriochlorophyll-a” (J Med Chem, 2011).

Series [1] can be described thus: Photostability of the compound in 17% bovine calf serum assessed as rate of photobleaching at 6.5 uM after 20 to 22 mins in presence of light (75 mW/cm'2). The class given is ADME. The conditions noted are these: cattle, read-out: Drug degradation. The gist of the method:
(§1)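 Equimolar (6.5 μM) photosensitizer solutions in 17% bovine calf serum were irradiated at 75 mW/cm². Absorption spectra were recorded at successive time points, and the normalized long-wavelength absorbance was plotted against time to follow photobleaching.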

Series [2] in a line: Photostability of the compound in 17% bovine calf serum assessed as decrease in rate of photobleaching at 6.5 uM after 40 mins in presence of light (75 mW/cm'2). Type of series: ADME. To be noted: cattle. In short, it runs like this: as §1
A short description of series [3]: Drug uptake in human BCC1 cells assessed as deposition in mitochondria at 200 nM after 30 mins by phase contrast microscopy. The conditions noted are these: bcc1, 0.5 h, 0.2 µM. Type of series: ADME. The gist of the method:
(§2)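 BCC1 cells in subconfluent culture, washed and incubated 30 min in serum-free DMEM with 200 nM PS. Washed free of PS and imaged at 640X under phase contrast and HPPH fluorescence (Ex 410/40, Em 675/750 nm). Cell PS also quantified by solubilising cells and reading fluorescence (Ex 415, Em 667 nm).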

Series [4] is described as follows: Drug uptake in human BCC1 cells assessed as deposition in mitochondria at 200 nM after 30 mins by HPPH fluorescence spectrophotometry. The class given is ADME. To be noted: bcc1, 0.5 h, 0.2 µM. The gist of the method:
as §2

A short description of series [5]: Drug uptake in human BCC1 cells at 200 nM incubated for 30 mins measured after 4 to 24 hrs by fluorescent microscopy. Type of series: ADME, cell-based. The conditions noted are these: bcc1, 0.5 h, 0.2 µM.
Series [6] relates to BCC1. The series can be described thus: Reduction in EGFR levels in human BCC1 cells after 9 mins by Western blotting in presence of 665 nm laser light. Type of series: functional, cell-based. In short, it runs like this:
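BCC1 cells were incubated 2 h in serum-free DMEM with 2-fold serially diluted photosensitizer, washed, and illuminated with 665 nm light for 9 min (3 J/cm²). They were extracted immediately in RIPA buffer. Extracts (20 μg protein) were run on 6–10% SDS gels and immunoblotted for STAT3, EGFR, p38 and P-p38 with ECL detection. STAT3 crosslinking was scored as percent conversion of monomer into dimer form I.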
On the technique in general: In western blotting, separated proteins are transferred to a membrane and probed.

The target of series [7] is MAP kinase p38 (Homo sapiens) (UniProt O15264+Q15759+Q16539+P53778). Put plainly: Activation of p38 MAPK in human BCC1 cells assessed as dimerization of STAT3 after 9 mins by Western blotting in presence of 665 nm laser light. The class given is cell-based. In short, it runs like this: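 Subconfluent BCC1 cells, 2 h in serum-free DMEM with 2-fold serially diluted PS, then 665 nm dye-laser light for 9 min at 37°C (3 J/cm²) in serum-free medium. Cells extracted immediately and lysed in RIPA. 20 μg protein run on 6–10% SDS gels and immunoblotted for STAT3, p38/P-p38 and EGFR with ECL detection. Crosslinking given as % monomeric STAT3 converted to dimer form I.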

For series [8], the system named is BCC1. Put plainly: Induction of apoptosis in human BCC1 cells assessed as survival after 24 hrs by trypan blue assay. The class given is functional, cell-based. The gist of the method: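 BCC1 cells were loaded for 2 h in serum-free DMEM with 2-fold serial dilutions of photosensitizer. After washing, they were illuminated in serum-free medium at 37° with 665 nm dye-laser light for 9 min (3 J/cm²). Cells were then cultured 24 h in DMEM/10% FCS and trypsinized. Trypan blue-excluding cells were counted by hemocytometer and expressed relative to untreated controls.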

For series [9], the system named is Colon 26. The series can be described thus: Photosensitizing activity in mouse Colon 26 assessed as cell viability at 0.0625 uM after 24 hrs followed by illumination with 665 nm laser light and 48 hrs incubation in dark by MTT assay in presence of serum. Type of series: functional, cell-based. The gist of the method: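 Colon26 cells, 3×10³/well in RPMI/10% FCS, were incubated 24 h in the dark with photosensitizer at 0.3 μM or 0.0625 μM. Medium was replaced with drug-free complete medium before illumination at 0–4 J/cm², 3.2 mW/cm², at each compound's peak wavelength (660, 665 or 674 nm). After 48 h in the dark, MTT was added for the last 4 h and absorbance read at 570 nm. Four replicate wells per condition, three independent experiments.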
(In general: Formazan colour is commonly taken as a measure of viable cells.)

In series [10] the test system is Colon 26. The series can be described thus: Drug uptake in mouse Colon 26 cells at 400 nM after 24 hrs by flow cytometry. The class given is ADME, cell-based. The conditions noted are these: colon 26, 24 h, 0.4 µM. The gist of the method:
(§3)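 Colon26 cells seeded at 0.33×10⁶ per well and grown overnight, then given 100–800 nM PS in triplicate at 37°C, with no-PS wells for autofluorescence. Harvested by trypsin, spun cold, and run on flow cytometry (Ex 633 nm, Em 730±45 nm, 10,000 events). Value is mean fluorescence of triplicates minus autofluorescence.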
(In flow cytometry, cells or beads pass a laser one at a time.)

Series [11] deals with Colon 26. Put plainly: Drug uptake in mouse Colon 26 cells at 800 nM after 24 hrs by flow cytometry. The class given is ADME, cell-based. To be noted: colon 26, 24 h, 0.8 µM. In short, it runs like this: as §3
The test system of series [12] is Colon 26. The series can be described thus: Antitumor activity against mouse Colon 26 cells xenografted in parenterally dosed BALB/c mouse assessed as tumor cure at 1 umol/kg after 24 hrs followed by illumination with 128 J/cm'2, 14 mW/cm'2 laser light measured after 60 days. The class given is functional. The gist of the method: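 Subcutaneous Colon26 tumours in BALB/c mice (10/group), dosed at 4–5 mm diameter with 1 μmol/kg PS. At 24 h, unanaesthetised restrained mice received laser light to the tumour (665, 660 or 674 nm by compound; 128 J/cm², 14 mW/cm²). Tumours measured daily (V = L·W²/2). Cure means no palpable tumour by day 60–90. Euthanasia at 400 mm³.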

The subject of series [13] is Mus musculus. The series can be described thus: Drug uptake in BALB/c mouse xenografted with mouse Colon 26 cells at 1 umol/kg, iv after 24 hrs by fluorescence imaging. The class given is ADME, organism-based. The conditions noted are these: in vivo. The gist of the method:
(§4)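 BALB/c mice (3/group) with Colon26 tumours (1×10⁶ cells s.c., right axilla, grown to 4–5 mm) were shaved and given 1.0 μmol/kg PS i.v. Whole-body fluorescence imaged under ketamine/xylazine at 24, 48 and 72 h: 540/40 nm illumination, long-pass emission filter, spectral unmixing of autofluorescence. Read-out is mean intensity of a 20 mm tumour ROI (AU), mean ± SD of 3 mice.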

Series [14] concerns Mus musculus. Put plainly: Drug uptake in BALB/c mouse xenografted with mouse Colon 26 cells at 1 umol/kg, iv after 48 hrs by fluorescence imaging. The class given is ADME, organism-based. To be noted: in vivo. The gist of the method: as §4
Series [15] deals with Mus musculus. Put plainly: Drug uptake in BALB/c mouse xenografted with mouse Colon 26 cells at 1 umol/kg, iv after 72 hrs by fluorescence imaging. The class given is ADME, organism-based. To be noted: in vivo. The gist of the method: as §4
Series [16] in a line: Drug uptake in BALB/c mouse tumor xenografted with mouse Colon 26 cells at 1 umol/kg, iv after 24 hrs by fluorescence imaging. The conditions noted are these: in vivo. The class given is ADME, organism-based, Neoplasm. The gist of the method:
as §4

In series [17] the test system is BCC1. Put plainly: Increase in STAT3 cross linking level in human BCC1 cells assessed as dimerization of STAT3 after 9 mins by Western blotting in presence of 665 nm light.
Series [18] relates to BCC1 cells (Homo sapiens). The series can be described thus: Ratio of drug uptake in human BCC1 cells in serum free medium to drug uptake in human BCC1 cells in medium containing 10% fetal calf serum by fluorescent microscopy.

Calls of active or inactive are those of the source. The rule behind the calls is not given here.

Consider `CCc1c(C)c2cc3nc(c4c5[nH]c(cc6nc(cc1[nH]2)C(C)=C6C(C)OCc1cccc(I)c1)c(C)c5C(=O)C4)[C@@H](CCC(=O)O)[C@@H]3C` (stereo partly drawn), for which, in [1], the degraded at 6.5 µM came out at 50%. Besides, the Stability result in series [2] is on record as “Stable”. Besides, the Drug uptake result (in series [3]; in series [4]; in series [5]; with Colon 26 [10]; in the series on Colon 26 [11]; in the series with Mus musculus [13]) was “Active” in each case. Further, the Drug uptake entry with Mus musculus [14] is recorded as “Active”; in the series on Mus musculus [15], “Active”; in series [16] it was “Not Active”. Moreover, the result (in the series with BCC1 [6]; in [7]; in the series on Colon 26 [9]; in the series on BCC1 [17]) was Active. Also, the Activity result in the series on BCC1 [8] is “Dose-dependent effect”. Besides, in the series with Colon 26 [12], the outcome was inactive. In series [18], the Ratio is listed as 4.
